How the values were obtained:
[1] = system: Rattus norvegicus; experiment: Antihypertensive activity in renal hypertensive rats 6 hr after oral administration (10 mg/Kg); type: functional
How it was run: (§1)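 Renal hypertensive rats (5 or 10 per group), 10 mg/kg given orally. Systolic pressure measured indirectly by tail occluding cuff with pulse sensor, once before dosing as control and again at 1, 2, 4, 6 and 8 h. Values are changes in mean systolic pressure from control (mmHg). Significance of control vs posttreatment assessed by Wilcoxon's signed rank test (p < 0.05).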

[2] = system: Rattus norvegicus; experiment: Antihypertensive activity in renal hypertensive rats 8 hr after oral administration (10 mg/Kg); type: functional; how it was run: as §1
[3] = system: Rattus norvegicus; experiment: Antihypertensive activity in renal hypertensive rats 1 hr after oral administration (10 mg/Kg); type: functional; how it was run: as §1
[4] = system: Rattus norvegicus; experiment: Antihypertensive activity in renal hypertensive rats 2 hr after oral administration (10 mg/Kg); type: functional; how it was run: as §1
[5] = system: Rattus norvegicus; experiment: Antihypertensive activity in renal hypertensive rats 4 hr after oral administration (10 mg/Kg); type: functional; how it was run: as §1
[6] = system: Felis catus; experiment: Change in blood pressure in normotensive anesthetized cat.; type: functional
How it was run: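 Normotensive cats of either sex (2-4 kg) anesthetized with α-chloralose (80 mg/kg iv). Trachea, femoral artery and jugular vein cannulated. Compound given iv at 10 mg/kg, with 1 mg/kg iv used in one case. Mean blood pressure recorded by pressure transducer before and 30 min after dosing, reported as decrease in mmHg.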

[7] = system: Felis catus; experiment: Control blood pressure in normotensive anesthetized cat at dose 10 mg/Kg iv

SMILES	BP [1]	BP [2]	BP [3]	BP [4]	BP [5]	BP [6]	control BP [7]
COc1ccc2[nH]cc(C(CN)CO)c2c1.O=C(O)C(=O)O (centres undefined)	-8 mmHg	0 mmHg	-13 mmHg	-15 mmHg	4 mmHg		
COC(=O)C(CN)c1c[nH]c2ccc(Br)cc12.Cl (centres undefined)	8 mmHg	7 mmHg	-6 mmHg	-10 mmHg	6 mmHg	-35 mmHg	125 mmHg
Cl.NCC(C(=O)O)c1c[nH]c2ccc(Br)cc12 (centres undefined)	5 mmHg	0 mmHg	-12 mmHg	-5 mmHg	0 mmHg	-15 mmHg	115 mmHg
CCCCCOC(=O)C(CN)c1c[nH]c2ccc(OC)cc12.Cl (centres undefined)	-11 mmHg	-4 mmHg	-7 mmHg	-11 mmHg	-3 mmHg	2 mmHg	148 mmHg
CCOC(=O)C(CN)c1c[nH]c2ccc(OC)cc12.Cl (centres undefined)	-2 mmHg	-3 mmHg	-5 mmHg	-4 mmHg	4 mmHg	0 mmHg	160 mmHg
COC(=O)C(CN)c1c(C)[nH]c2ccc(OC)cc12.Cl (centres undefined)	-8 mmHg	-3 mmHg	2 mmHg	-2 mmHg	-8 mmHg	1 mmHg	164 mmHg
COC(=O)C(CN)c1c[nH]c2ccccc12.Cl (centres undefined)	-6 mmHg	-7 mmHg	-7 mmHg	-9 mmHg	-9 mmHg	-53 mmHg	156 mmHg
COC(=O)C(CN)c1cn(C)c2ccc(OC)cc12.Cl (centres undefined)	1 mmHg	7 mmHg	-5 mmHg	-6 mmHg	3 mmHg	20 mmHg	165 mmHg
COC(=O)C(CN)c1c[nH]c2ccc(O)cc12.Cl (centres undefined)	0 mmHg	7 mmHg	7 mmHg	1 mmHg	4 mmHg	-85 mmHg	135 mmHg
CCCOc1ccc2[nH]cc(C(CN)C(=O)OC)c2c1.Cl (centres undefined)	9 mmHg	5 mmHg	-6 mmHg	6 mmHg	8 mmHg		150 mmHg
COc1ccc2[nH]cc(C(CN)C(=O)O)c2c1 (centres undefined)	-6 mmHg	-2 mmHg	-1 mmHg	-10 mmHg	2 mmHg	-5 mmHg	142 mmHg
COC(=O)CC(CN)c1c[nH]c2ccc(OC)cc12 (centres undefined)	-13 mmHg	-12 mmHg	-14 mmHg	-15 mmHg	-6 mmHg	-25 mmHg	166 mmHg
CCOC(=O)C(N)Cc1c[nH]c2ccc(O)cc12 (centres undefined)	2 mmHg	1 mmHg	-14 mmHg	-5 mmHg	2 mmHg	-24 mmHg	156 mmHg
NC(Cc1c[nH]c2ccc(O)cc12)C(=O)O (centres undefined)	6 mmHg	-1 mmHg	-9 mmHg	-5 mmHg	0 mmHg	-24 mmHg	162 mmHg
NCC(C(=O)O)c1c[nH]c2ccccc12 (centres undefined)	-13 mmHg	-8 mmHg	-6 mmHg	-8 mmHg	-10 mmHg	-10 mmHg	153 mmHg
CCOC(=O)CC(c1nnn[nH]1)c1c[nH]c2cc(Cl)ccc12 (centres undefined)	-17 mmHg	-11 mmHg	-5 mmHg	2 mmHg	-4 mmHg	-20 mmHg	175 mmHg
CCOC(=O)CC(c1nnn[nH]1)c1c[nH]c2cc(OC)c(OC)cc12 (centres undefined)	-25 mmHg	-14 mmHg	-11 mmHg	-15 mmHg	-20 mmHg	-6 mmHg	164 mmHg
COC(=O)CC(CN)c1c[nH]c2cc(Cl)ccc12 (centres undefined)	-11 mmHg	-6 mmHg	2 mmHg	-4 mmHg	-3 mmHg	-10 mmHg	158 mmHg
CCOC(=O)CC(CNC(C)=O)c1c[nH]c2ccccc12 (centres undefined)	-6 mmHg	-2 mmHg	-8 mmHg	-11 mmHg	-7 mmHg	-21 mmHg	169 mmHg
COC(=O)C(CN(C)C)c1c[nH]c2ccc(OC)cc12.O=C(O)C(=O)O (centres undefined)	14 mmHg	13 mmHg	-9 mmHg	-2 mmHg	1 mmHg	-35 mmHg	167 mmHg
COC(=O)C(CN)c1c[nH]c2cc(Cl)ccc12.Cl (centres undefined)	-15 mmHg	-7 mmHg	-14 mmHg	-23 mmHg	-17 mmHg	-7 mmHg	140 mmHg
COC(=O)C(CN)c1c[nH]c2ccc(Cl)cc12.Cl (centres undefined)	2 mmHg	5 mmHg	-8 mmHg	-5 mmHg	0 mmHg	-61 mmHg	160 mmHg
NCC(C(=O)O)c1c[nH]c2ccc(F)cc12 (centres undefined)	-15 mmHg	0 mmHg	-19 mmHg	-26 mmHg	-27 mmHg	-25 mmHg	180 mmHg
NCC(c1nnn[nH]1)c1c[nH]c2ccccc12 (centres undefined)	5 mmHg	2 mmHg	8 mmHg	1 mmHg	8 mmHg	-5 mmHg	155 mmHg
COC(=O)C(N)Cc1c[nH]c2ccc(OC)cc12 (centres undefined)	4 mmHg	-1 mmHg	-7 mmHg	4 mmHg	-8 mmHg	-12 mmHg	136 mmHg
CCOC(=O)C(CNC(C)=O)c1cn(C(=O)OCC)c2cccc(Cl)c12 (centres undefined)	0 mmHg	2 mmHg	-8 mmHg	-1 mmHg	3 mmHg	11 mmHg	183 mmHg
COC(=O)C(c1c[nH]c2ccc(OC)cc12)C(C)N (centres undefined)	3 mmHg	2 mmHg	-6 mmHg	-3 mmHg	-3 mmHg		

Source: ChEMBL document CHEMBL1122079, “Tryptophan analogues. 1. Synthesis and antihypertensive activity of positional isomers” (1982)
